Calls of active or inactive are those of the source. No cut-off for these calls is given here.
Columns and labels:
[1] = Protein binding in mouse plasma; assay type: ADME, cell-free; conditions: read-out: PPB (converted)
[2] = Inhibition of sodium channel
Summary of the method: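 Rat cortical neurons cultured from E17 embryos and recorded at 5–10 days by whole-cell patch clamp at 23 °C. Holding −60 mV with 100 ms steps, in the presence of bicuculline, CNQX and DL-APV. Tetrodotoxin-sensitive Na+ current measured at −10 mV; mean compared by paired t test.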

[3] = target: Adrenergic receptor alpha-2 (Rattus norvegicus, UniProt P22086+P19328+P22909); assay: Binding affinity to alpha2 adrenergic receptor in rat brain; assay type: tissue-based
Neuron [4] = assay: Inhibition of voltage-gated potassium current in E17 Sprague-Dawley rat neurons at 3 uM by whole cell patch clamp method; assay type: functional
[5] = target: Glutamate receptor 2 (Rattus norvegicus) (UniProt P19491); assay: Inhibition of rat recombinant GluR2/GluR3 expressed in Xenopus oocytes assessed as inhibition of kainate-induced evoked current at 3 uM by two electrode voltage clamp method; assay type: cell-based; conditions: Oocyte
Glutamate receptor 2 (Rattus norvegicus), sequence (P19491 whole entry): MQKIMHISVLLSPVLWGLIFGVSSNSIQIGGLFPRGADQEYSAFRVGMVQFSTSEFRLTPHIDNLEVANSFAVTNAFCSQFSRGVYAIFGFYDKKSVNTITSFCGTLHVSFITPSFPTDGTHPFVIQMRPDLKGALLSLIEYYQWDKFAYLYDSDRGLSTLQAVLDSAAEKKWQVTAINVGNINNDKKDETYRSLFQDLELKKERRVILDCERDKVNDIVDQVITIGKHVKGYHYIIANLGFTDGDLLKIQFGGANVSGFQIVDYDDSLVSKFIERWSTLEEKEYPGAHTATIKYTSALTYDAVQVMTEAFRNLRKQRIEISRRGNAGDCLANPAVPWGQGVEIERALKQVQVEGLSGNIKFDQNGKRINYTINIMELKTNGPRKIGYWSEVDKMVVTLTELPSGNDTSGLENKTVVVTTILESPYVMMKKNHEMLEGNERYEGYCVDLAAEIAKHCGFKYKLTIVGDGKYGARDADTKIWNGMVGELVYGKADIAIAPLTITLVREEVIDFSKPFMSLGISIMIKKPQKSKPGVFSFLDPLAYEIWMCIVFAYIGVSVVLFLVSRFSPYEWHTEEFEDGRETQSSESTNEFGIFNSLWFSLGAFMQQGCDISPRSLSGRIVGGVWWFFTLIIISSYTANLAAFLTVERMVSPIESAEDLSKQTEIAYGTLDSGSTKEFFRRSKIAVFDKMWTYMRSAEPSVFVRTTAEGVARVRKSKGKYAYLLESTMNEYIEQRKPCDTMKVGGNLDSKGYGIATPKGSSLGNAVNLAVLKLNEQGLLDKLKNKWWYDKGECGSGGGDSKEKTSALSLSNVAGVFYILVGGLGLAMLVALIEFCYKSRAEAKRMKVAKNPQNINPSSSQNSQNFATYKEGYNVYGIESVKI
Summary of the method: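 Xenopus oocytes injected with 5–10 ng rat receptor cRNA and kept in Barth's solution at 18 °C. Two-electrode voltage clamp at −40 mV and 23 °C, 2–7 days after injection, in 90 NaCl/1 KCl/10 HEPES/0.5 BaCl2 mM at pH 7.3 or 7.6. Agonists: 50 μM kainate for GluR3, GluR4 and GluR2/3; 3 nM domoate for GluR6; 100 μM AMPA for GluR6/KA1. Current expressed as % of control; paired t test.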

Mus musculus = assay: Effect on motor coordination in mouse at 30 mg/kg, ip administered 20 mins prior to test after 5 days by rotarod test; assay type: ADME, organism-based; design: dose 30 mg/kg, route intraperitoneal; conditions: in vivo, 120 h
Summary of the method: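 Accelerating rotorod: mice held 10 s at 5 rpm, then accelerated from 5 to 35 rpm over 5 min; latency to fall recorded by light sensor. Four trials per day for 5 days, 25 min between trials. On day 5, mice were randomized and given a 5 mL/kg ip injection in 25% DMSO/75% saline 20 min before the first trial. Operator blinded; ANOVA with Dunnett's post hoc test.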

[6] = target: Sodium-dependent serotonin transporter (Homo sapiens, UniProt P31645); assay: Binding affinity to serotonin transporter
Sodium-dependent serotonin transporter, sequence (P31645 whole entry): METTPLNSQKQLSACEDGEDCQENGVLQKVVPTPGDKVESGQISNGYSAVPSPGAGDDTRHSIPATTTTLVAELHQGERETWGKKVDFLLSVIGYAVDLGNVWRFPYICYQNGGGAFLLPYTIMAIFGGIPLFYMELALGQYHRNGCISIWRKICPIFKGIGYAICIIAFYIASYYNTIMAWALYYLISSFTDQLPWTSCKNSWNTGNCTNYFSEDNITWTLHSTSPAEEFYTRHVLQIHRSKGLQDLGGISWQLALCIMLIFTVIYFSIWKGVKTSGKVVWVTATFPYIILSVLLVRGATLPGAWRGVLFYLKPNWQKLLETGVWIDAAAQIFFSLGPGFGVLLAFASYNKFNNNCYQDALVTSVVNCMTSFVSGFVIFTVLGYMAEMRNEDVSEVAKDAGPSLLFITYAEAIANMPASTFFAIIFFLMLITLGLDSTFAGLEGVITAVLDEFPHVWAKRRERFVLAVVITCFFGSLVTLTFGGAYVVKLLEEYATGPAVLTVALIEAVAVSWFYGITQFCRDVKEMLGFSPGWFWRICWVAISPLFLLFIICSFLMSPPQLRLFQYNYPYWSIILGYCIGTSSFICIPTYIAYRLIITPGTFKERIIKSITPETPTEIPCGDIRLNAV

Neuron [7] = assay: Inhibition of tetrodotoxin-sensitive voltage-gated sodium current in E17 Sprague-Dawley rat neurons at 3 uM at holding potential of […] by whole cell patch clamp method; assay type: functional
[8] = target: Glutamate NMDA receptor; GRIN1/GRIN2B (Homo sapiens) (UniProt Q05586+Q13224); assay: Inhibition of human NR1/NR2B receptor
[9] = Inhibition of L-type calcium channel
Cortical neurone = assay: Neuroprotective effect against NMDA-induced toxicity in Sprague-Dawley rat cultured cortical neurons assessed as LDH release pretreated 15 mins before NMDA treatment assessed after 16 to 24 hrs by spectrophotometry; assay type: functional
Summary of the method: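 Rat cortical cultures (E16–E19) used at 9–12 days. Cells pretreated 15 min in ACSF at pH 7.6, then exposed 10 min at room temperature to 100 μM NMDA plus 10 μM glycine with compound present. Washed with D-APV/CNQX. LDH release measured 16–24 h later as a fraction of total. Scaled between the D-APV minimum and the NMDA maximum; cultures with <10% death discarded.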

[10] = target: T1, Adrenergic receptor alpha-1 (Rattus norvegicus, UniProt P15823+P23944+P43140); assay: Displacement of [3H]prazosin from alpha1 adrenergic receptor in rat brain; assay type: tissue-based
T1 sequence (P15823 whole entry): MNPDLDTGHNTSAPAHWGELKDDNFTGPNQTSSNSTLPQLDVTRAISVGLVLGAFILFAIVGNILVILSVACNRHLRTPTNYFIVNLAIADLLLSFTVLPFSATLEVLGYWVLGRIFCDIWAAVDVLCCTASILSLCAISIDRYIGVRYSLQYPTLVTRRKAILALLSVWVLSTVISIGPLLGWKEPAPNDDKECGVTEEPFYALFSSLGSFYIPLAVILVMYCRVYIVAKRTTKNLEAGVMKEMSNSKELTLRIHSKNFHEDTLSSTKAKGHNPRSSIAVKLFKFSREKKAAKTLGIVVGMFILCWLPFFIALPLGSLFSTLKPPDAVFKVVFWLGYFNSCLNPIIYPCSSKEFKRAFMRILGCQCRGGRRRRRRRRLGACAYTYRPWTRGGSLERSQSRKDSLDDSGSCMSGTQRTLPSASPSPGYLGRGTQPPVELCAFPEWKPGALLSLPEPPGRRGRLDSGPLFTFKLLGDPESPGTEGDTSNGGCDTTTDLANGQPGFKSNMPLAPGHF
T1 sequence (P23944 whole entry): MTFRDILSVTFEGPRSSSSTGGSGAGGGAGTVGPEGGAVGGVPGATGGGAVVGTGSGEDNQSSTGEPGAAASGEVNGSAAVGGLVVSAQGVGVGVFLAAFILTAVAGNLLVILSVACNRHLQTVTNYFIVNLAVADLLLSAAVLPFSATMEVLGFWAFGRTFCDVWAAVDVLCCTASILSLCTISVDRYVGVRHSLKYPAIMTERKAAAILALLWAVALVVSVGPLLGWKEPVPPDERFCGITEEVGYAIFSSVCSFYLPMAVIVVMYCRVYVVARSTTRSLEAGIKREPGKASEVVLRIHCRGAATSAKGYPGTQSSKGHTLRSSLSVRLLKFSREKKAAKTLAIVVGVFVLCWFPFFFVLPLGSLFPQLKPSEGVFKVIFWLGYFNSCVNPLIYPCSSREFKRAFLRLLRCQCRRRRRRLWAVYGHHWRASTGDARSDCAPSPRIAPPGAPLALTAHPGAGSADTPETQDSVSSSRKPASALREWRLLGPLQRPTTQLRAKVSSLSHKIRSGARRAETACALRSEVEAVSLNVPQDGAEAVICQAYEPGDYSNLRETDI
T1 sequence (P43140 whole entry): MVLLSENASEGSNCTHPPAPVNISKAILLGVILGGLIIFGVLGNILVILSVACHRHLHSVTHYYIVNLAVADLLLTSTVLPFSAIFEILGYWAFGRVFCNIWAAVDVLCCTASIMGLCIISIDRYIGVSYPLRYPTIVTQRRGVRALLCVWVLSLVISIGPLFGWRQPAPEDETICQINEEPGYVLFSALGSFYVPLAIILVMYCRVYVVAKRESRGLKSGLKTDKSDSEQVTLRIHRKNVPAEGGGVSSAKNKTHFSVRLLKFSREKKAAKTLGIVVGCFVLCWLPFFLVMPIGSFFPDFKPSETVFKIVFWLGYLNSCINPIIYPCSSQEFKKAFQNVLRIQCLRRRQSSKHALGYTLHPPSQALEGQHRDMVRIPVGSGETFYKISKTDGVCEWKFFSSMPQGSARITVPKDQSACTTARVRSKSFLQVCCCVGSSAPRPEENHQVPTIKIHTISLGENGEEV
Summary of the method: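 Rat brain membranes; displacement of [3H]-prazosin at 4–6 concentrations, each point in duplicate. IC50 from displacement curves fitted by nonlinear least-squares regression.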

## CS(=O)(=O)Nc1ccc(OC[C@@H](O)CNCCc2ccc(Cl)c(Cl)c2)cc1
[1]
  fraction unbound: 0.12
[2]
  IC50: > 5 µM
[3]
  IC50: > 3 µM
Neuron [4]
  Activity: 0.72 nanoampere
[5]
  Activity: inactive
Mus musculus
  Activity: Non-toxic
[6]
  IC50: > 3 µM
Neuron [7]
  Activity: 1.27 nanoampere
[8]
  Activity: 53 nM
[9]
  IC50: > 5 µM
Cortical neurone
  Activity: Dose-dependent effect
[10]
  IC50: 2.4 µM

Reference: ChEMBL document CHEMBL1140127, “Enantiomeric propanolamines as selective N-methyl-D-aspartate 2B receptor antagonists” (J Med Chem, 2008)
